Assay results reported in article PMC8213225 (Science Advances, 2021).

Assays:
SPOP-53BP1 interaction [1] = assay: Co-IP of SPOP-53BP1 interaction after DNA damage; assay type: cell-based; settings: DNA damage by CPT
53BP1 polyubiquitination = assay: In vivo ubiquitination assay of 53BP1; assay type: cell-based; settings: CPT treatment, fig. S2E
[2] = tested on: 53BP1 FFR polyubiquitination; assay: In vivo ubiquitination assay of 53BP1 FFR; assay type: cell-based; settings: CPT treatment, fig. S2H
BPH1 cells = assay: Karyotype analysis, chromosome breaks; assay type: cell-based; settings: SPOP F133V-expressing BPH1 cells, CPT 1 μM for 24 hours; largely reversed by 53BP1 co-KO
SPOP-53BP1 interaction [3] = assay: Co-IP of SPOP-53BP1 interaction in 293T cells with kinase inhibitors and IR; assay type: cell-based; settings: IR for 1 hour
In short: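 293T cells (DMEM, 10% FBS) transiently transfected with tagged constructs by lipofection, pretreated with kinase inhibitors (DMSO vehicle), then irradiated and harvested 1 h later. Lysed in BC100 buffer 24 h post-transfection; FLAG-tagged proteins pulled down on anti-FLAG M2 agarose, HA-tagged with anti-HA plus protein A/G beads, overnight at 4°C. Immunoblot on nitrocellulose with ECL detection.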

L3MBTL1 = assay: Immunodepletion of PC-3 lysate with L3MBTL1 antibody; assay type: binding; settings: IR 4 Gy, 1 hour, immunodepleted five times
In short: (§1)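 PC-3 cells were grown in RPMI with 10% FBS, irradiated (4 Gy), and lysed 1 h later. Lysate was immunodepleted five times with antibody to L3MBTL1 or to 53BP1, with preimmune sera as control. Read-out was Western blot: SDS-PAGE, transfer to nitrocellulose, blocking in TBS (pH 7.4) with 5% nonfat milk and 0.1% Tween 20, primary antibody overnight at 4°C, secondary 1 h at room temperature.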

53BP1 = assay: Immunodepletion of PC-3 lysate with 53BP1 antibody; assay type: binding; settings: IR 4 Gy, 1 hour, immunodepleted five times
In short: as §1

[4] = target: SPOP MATH domain (residues 28 to 164) D140G (human, UniProt O43791 28-164, D140G); assay: crystal structure
SPOP MATH domain (residues 28 to 164) D140G, sequence (O43791 28-164 D140G): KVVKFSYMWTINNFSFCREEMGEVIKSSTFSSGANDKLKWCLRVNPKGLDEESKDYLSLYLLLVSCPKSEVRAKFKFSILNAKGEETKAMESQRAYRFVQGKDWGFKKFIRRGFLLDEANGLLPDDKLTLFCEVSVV

Q: Which results are given for CC[C@@]1(O)C(=O)OCc2c1cc1n(c2=O)Cc2cc3ccccc3nc2-1 [CPT, camptothecin]?
A: effect on SPOP-53BP1 interaction (SPOP-53BP1 interaction [1]): markedly enhanced; effect on SPOP-induced polyubiquitination of 53BP1 (53BP1 polyubiquitination): enhanced SPOP-induced polyubiquitination of 53BP1; effect on SPOP-increased 53BP1 FFR polyubiquitination [2]: this effect was enhanced by CPT treatment; number of intrachromosomal breaks per cell (BPH1 cells): marked increase in the number of intrachromosomal breaks per cell

Q: Which “effect on SPOP-53BP1 interaction” value (SPOP-53BP1 interaction [3]) does the source give for O=c1cc(-c2cccc3c2Sc2ccccc2S3)oc(N2CCOCC2)c1 [ATM kinase inhibitor] here?
A: attenuated the SPOP-53BP1 interaction

Q: What does the source list for “NPL4: valosin-containing protein/p97 cofactor NPL4”?
A: fraction of NPL4 bound to L3MBTL1 (L3MBTL1): approximately 33%; fraction of NPL4 bound to 53BP1 (53BP1): approximately 10%

Q: Does PATPTASSSSSTTPT (peptide, UniProt Q12888 1636-1650, looked up) [53BP1 SBM synthetic peptide (residues 1636 to 1650)] bind [4]?
A: binds
